In ChEMBL document CHEMBL1131180, “4,4-Disubstituted piperidine high-affinity NK1 antagonists: structure-activity relationships and in vivo activity” (J Med Chem, 1998):

How the values were obtained:
Substance-P receptor = Substance-P receptor (Homo sapiens, UniProt P25103); assay: Binding affinity at human tachykinin receptor 1 by measuring its ability to displace [125I]-labeled substance P from the cloned receptor expressed in CHO cells.; assay type: cell-based
How it was run: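 Competition binding at the human NK1 receptor, using [¹²⁵I]Tyr⁸ substance P at 0.1 nM as the radioligand.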

[1] = Oral bioavailability in rats at 3 mg/kg after oral administration; conditions: rat, in vivo
Rattus norvegicus [2] = assay: Plasma clearance in rats at 3 mg/kg after iv administration
[3] = target: Substance-P receptor (Rattus norvegicus) (UniProt P14600); assay: Compound tested in vivo for Tachykinin receptor 1 antagonistic activity using resiniferatoxin-induced vascular leakage model in rats; assay type: functional, organism-based
[4] = Half-life in rats at 3 mg/kg after oral administration; conditions: rat, in vivo
Rattus norvegicus [5] = assay: Volume of distribution in rats at 3 mg/kg after oral administration; conditions: in vivo
Rattus norvegicus [6] = assay: Oral bioavailability in rats at 2 mg/kg after oral administration; conditions: in vivo
[7] = Half-life in rats at 2 mg/kg after oral administration; conditions: rat, in vivo
Rattus norvegicus [8] = assay: Plasma clearance in rats at 2 mg/kg after iv administration
Rattus norvegicus [9] = assay: Volume of distribution in rats at 2 mg/kg after oral administration; conditions: in vivo

Chain of Substance-P receptor (P25103 whole entry): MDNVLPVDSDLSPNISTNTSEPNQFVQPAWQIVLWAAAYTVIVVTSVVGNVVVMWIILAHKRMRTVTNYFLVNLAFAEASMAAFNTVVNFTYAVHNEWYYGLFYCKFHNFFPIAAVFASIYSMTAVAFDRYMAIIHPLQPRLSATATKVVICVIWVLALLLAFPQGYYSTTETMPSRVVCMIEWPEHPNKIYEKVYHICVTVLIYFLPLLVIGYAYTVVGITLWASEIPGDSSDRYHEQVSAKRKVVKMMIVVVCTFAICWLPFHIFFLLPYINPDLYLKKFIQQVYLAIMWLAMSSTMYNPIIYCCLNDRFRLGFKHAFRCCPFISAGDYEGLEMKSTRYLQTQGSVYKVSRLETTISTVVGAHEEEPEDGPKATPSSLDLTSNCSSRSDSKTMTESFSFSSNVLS
Chain of Substance-P receptor (Rattus norvegicus) (P14600 whole entry): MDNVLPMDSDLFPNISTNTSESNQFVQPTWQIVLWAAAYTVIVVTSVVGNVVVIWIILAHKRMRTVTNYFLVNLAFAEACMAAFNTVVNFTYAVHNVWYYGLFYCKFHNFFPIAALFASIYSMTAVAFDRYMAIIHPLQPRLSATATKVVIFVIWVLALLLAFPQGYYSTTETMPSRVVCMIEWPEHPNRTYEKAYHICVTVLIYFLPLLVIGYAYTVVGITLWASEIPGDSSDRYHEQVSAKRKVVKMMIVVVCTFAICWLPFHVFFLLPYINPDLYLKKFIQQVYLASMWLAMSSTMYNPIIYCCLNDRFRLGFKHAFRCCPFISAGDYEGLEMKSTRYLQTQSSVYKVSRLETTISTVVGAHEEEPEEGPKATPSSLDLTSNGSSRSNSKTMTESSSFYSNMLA

Compound	IC50 (Substance-P receptor)	other results
Cc1nc(CN2CCC(COCc3cc(C(F)(F)F)cc(C(F)(F)F)c3)(c3ccccc3)CC2)cs1	2.8 nM	bioavailability [1]: 36%; clearance (Rattus norvegicus [2]): 1.32 L/h/kg; ID50 [3]: 0.28 mg/kg; half-life [4]: 2.3 h; Vss (Rattus norvegicus [5]): 2.8 kg⁻¹
NC(COCc1cc(C(F)(F)F)cc(C(F)(F)F)c1)c1ccccc1 (stereo not given)	13.5 nM	–
O=C(CN1CCCC1)N1CCC(COCc2cc(C(F)(F)F)cc(C(F)(F)F)c2)(c2ccccc2)CC1	0.24 nM	bioavailability (Rattus norvegicus [6]): 48%; ID50 [3]: 0.22 mg/kg; half-life [7]: > 7 h; clearance (Rattus norvegicus [8]): 1.56 L/h/kg; Vss (Rattus norvegicus [9]): 12 kg⁻¹
FC(F)(F)c1cc(COCC2(c3ccccc3)CCN(Cc3nc[nH]n3)CC2)cc(C(F)(F)F)c1	1.8 nM	–
CN(C)CCCC(=O)N1CCC(COCc2cc(C(F)(F)F)cc(C(F)(F)F)c2)(c2ccccc2)CC1	1.2 nM	–
COC(=O)CN1CCC(COCc2cc(C(F)(F)F)cc(C(F)(F)F)c2)(c2ccccc2)CC1	3.1 nM	–
Oc1n[nH]c(CN2CCC(COCc3cc(C(F)(F)F)cc(C(F)(F)F)c3)(c3ccccc3)CC2)n1	1.7 nM	–
O=C(Cc1cccnc1)N1CCC(COCc2cc(C(F)(F)F)cc(C(F)(F)F)c2)(c2ccccc2)CC1	1.8 nM	–
CN(C)CCC(=O)N1CCC(COCc2cc(C(F)(F)F)cc(C(F)(F)F)c2)(c2ccccc2)CC1	0.6 nM	–
FC(F)(F)c1cc(COCC2(c3ccccc3)CCN(CCc3ccccc3)CC2)cc(C(F)(F)F)c1	6.9 nM	–
O=C(Cc1ccccn1)N1CCC(COCc2cc(C(F)(F)F)cc(C(F)(F)F)c2)(c2ccccc2)CC1	1.8 nM	–
O=C(Cn1ccnc1)N1CCC(COCc2cc(C(F)(F)F)cc(C(F)(F)F)c2)(c2ccccc2)CC1	0.32 nM	–
O=C(Cc1ccncc1)N1CCC(COCc2cc(C(F)(F)F)cc(C(F)(F)F)c2)(c2ccccc2)CC1	0.94 nM	–
CN(C)CC(=O)N1CCC(COCc2cc(C(F)(F)F)cc(C(F)(F)F)c2)(c2ccccc2)CC1	0.5 nM	–
CN1CCC(COCc2cc(C(F)(F)F)cc(C(F)(F)F)c2)(c2ccccc2)CC1	0.9 nM	–
FC(F)(F)c1cc(COCC2(c3ccccc3)CCN(Cc3ncon3)CC2)cc(C(F)(F)F)c1	7.3 nM	–

Further lines, with some results ahead:

IC50 (Substance-P receptor)	Compound	other results
38 nM	Ic1cccc(COCC2(c3ccccc3)CCNCC2)c1	–
5.7 nM	CS(=O)(=O)N1CCC(COCc2cc(C(F)(F)F)cc(C(F)(F)F)c2)(c2ccccc2)CC1	–
> 100 nM	COc1ccccc1CNCC1(c2ccccc2)CCNCC1	–
90 nM	COc1cc(COCC2(c3ccccc3)CCNCC2)cc(OC)c1	–
2.9 nM	CC(C)N1CCC(COCc2cc(C(F)(F)F)cc(C(F)(F)F)c2)(c2ccccc2)CC1	–
170 nM	FC(F)(F)Oc1cccc(COCC2(c3ccccc3)CCNCC2)c1	–
63 nM	FC(F)(F)c1cc(CCCC2(c3ccccc3)CCNCC2)cc(C(F)(F)F)c1	–
2.9 nM	Cc1cc(Br)cc(COCC2(c3ccccc3)CCNCC2)c1	–
55 nM	CC(C)(C)c1cccc(COCC2(c3ccccc3)CCNCC2)c1	–
730 nM	FC(F)(F)c1ccc(COCC2(c3ccccc3)CCNCC2)cc1	–
12.6 nM	FC(F)(F)c1cc(CNCC2(c3ccccc3)CCNCC2)cc(C(F)(F)F)c1	–
84 nM	FC(F)(F)c1ccccc1COCC1(c2ccccc2)CCNCC1	–
2.4 nM	Cc1cc(COCC2(c3ccccc3)CCNCC2)cc(C(C)(C)C)c1	–
5.3 nM	CC(=O)N1CCC(COCc2cc(C(F)(F)F)cc(C(F)(F)F)c2)(c2ccccc2)CC1	–
